According to ChEMBL document CHEMBL1122551, “Bis(m-nitrophenyl) and bis(p-nitrophenyl) esters and the phosphorodiamidate of thymidine 5'-phosphate as potential sources of intracellular thymidine 5'-phosphate in mouse cells in culture” (J Med Chem, 1984):

How the values were obtained:
LM [1] = assay: Rate of incorporation of [3H]- into DNA fraction of mouse LM(TK-) cells after 19h of pre-incubation, expressed as cpm 1/(10e6 cells) 1/h; type: functional
In short: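 LM(TK-) thymidine-kinase-deficient mouse fibroblasts in DMEM with 10% FBS at 37 °C in 5% CO2. Cells were exposed to [methyl-3H]-labeled compound at 0.9 μM and 1 μCi/mL (0.5% EtOH) for 19 h. Acid-insoluble 3H was counted on CCl3CO2H-washed filters. Rate was expressed per 10^6 cells per hour, using Coulter counts.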

[2] = Time for hydrolysis of half the starting material was studied at a temperature of 27 degrees celsius and aqueous 50 mM phosphate + 10 % p-dioxane (pH 7.6) as medium; type: ADME; details: phosphate buffer with 10% p-dioxane
In short: (§1)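 Hydrolysis in aqueous 50 mM potassium phosphate, pH 7.6, starting at 0.05 mM substrate. Nitrophenol release was followed spectrophotometrically at 400 nm. Half-life is the time for hydrolysis of half the starting material.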

[3] = Time for hydrolysis of half the starting material was studied at a temperature of 37 degrees celsius and aqueous 50 mM phosphate (pH 6) as medium; type: ADME; details: phosphate buffer
In short: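 Stability in 50 mM potassium phosphate at pH 7.6 or 6.0, 37 °C, followed by paper electrophoresis for up to 72 h. Half-life is the time for hydrolysis of half the starting material.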

[4] = Time for hydrolysis of half the starting material was studied at a temperature of 37 degrees celsius and aqueous 50 mM phosphate + 10 % p-dioxane (pH 7.6) as medium(d=no hydrolysis after 72 h); type: ADME; details: phosphate buffer with 10% p-dioxane
[5] = Time for hydrolysis of half the starting material was studied at a temperature of 23 degrees celsius and aqueous 50 mM phosphate + 10 % p-dioxane (pH 7.6) as medium; type: ADME, Rattus norvegicus; details: phosphate buffer with 10% p-dioxane; in short: as §1
LM [6] = assay: Rate of incorporation of [3H]-into DNA fraction of mouse LM(TK-) cells after 2 hr of pre-incubation, expressed as cpm 1/(10e6 cells) 1/h; type: functional
In short: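 LM(TK⁻) mouse L fibroblasts (thymidine-kinase deficient) in DMEM with 10% FBS, 37 °C, 5% CO2. Seeded in 6-cm dishes and grown overnight. Medium replaced with 0.017 μM [1',2',5-³H]-2'-deoxycytidine at 1 μCi/mL, 0.5% EtOH, for 2 h. Cells trypsinized, filter-collected, washed with 5% CCl3CO2H and 70% ethanol, then scintillation-counted. Zero-time blanks taken; cells per dish counted by Coulter.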

[7] = Time for hydrolysis of half the starting material was studied at a temperature of 27 degrees celsius and aqueous 50 mM phosphate (pH 7.6) as medium.; type: ADME; details: phosphate buffer; in short: as §1

**Q.** With `Cc1cn([C@H]2C[C@H](O)[C@@H](COP(=O)(O)Oc3cccc([N+](=O)[O-])c3)O2)c(=O)[nH]c1=O` as the compound, how does the Activity (LM [1]) read?
**A.** 37.6

**Q.** Which half-life [2] does the source give for `CCOP(=O)(Oc1ccc([N+](=O)[O-])cc1)Oc1ccc([N+](=O)[O-])cc1` here?
**A.** 2 h

**Q.** Which half-life [3] does the source give for `Cc1cn([C@H]2C[C@H](O)[C@@H](COP(N)(N)=O)O2)c(=O)[nH]c1=O` here?
**A.** > 72 h

**Q.** And the half-life [4]?
**A.** > 72 h

**Q.** Which half-life [5] does the source give for `Cc1cn([C@H]2C[C@H](O)[C@@H](COP(=O)(Oc3cccc([N+](=O)[O-])c3)Oc3cccc([N+](=O)[O-])c3)O2)c(=O)[nH]c1=O` here?
**A.** 4.75 h

**Q.** What about the Activity (LM [1]) of the same compound?
**A.** 18.1

**Q.** Which Activity (LM [6]) does the source give for `Nc1ccn([C@H]2C[C@H](O)[C@@H](CO)O2)c(=O)n1` [DOXECITINE] here?
**A.** 21960

**Q.** With `Cc1cn([C@H]2C[C@H](O)[C@@H](CO)O2)c(=O)[nH]c1=O` [DOXRIBTIMINE] as the compound, how does the Activity (LM [1]) read?
**A.** 53

**Q.** Which results are given for `Cc1cn([C@H]2C[C@H](O)[C@@H](COP(=O)(Oc3ccc([N+](=O)[O-])cc3)Oc3ccc([N+](=O)[O-])cc3)O2)c(=O)[nH]c1=O`?
**A.** half-life [7]: 0.83 h; half-life [2]: 0.58 h
